According to ChEMBL document CHEMBL1667737, “Cytochrome P450 3A4 inhibitory constituents of the wood of Taxus yunnanensis” (J Nat Prod, 2011):

Columns and labels:
Cytochrome P450 3A4 = Cytochrome P450 3A4 (Homo sapiens, UniProt P08684); test: Inhibition of CYP3A4 after 30 mins by fluorometric assay; assay type: ADME
How it was run: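 cDNA-expressed CYP3A4 in insect cell microsomes (with insect cell control protein) O-dealkylating 7-benzyloxy-4-trifluoromethylcoumarin to fluorescent 7-HFC. Samples in MeOH, 8-point 1:3 serial dilutions in pH 7.4 potassium phosphate with an NADP+/glucose-6-phosphate/G6PDH/MgCl2 regenerating system. 10 min prewarm, 30 min at 37 °C, stopped with acetonitrile–Tris base. Triplicate; IC50 by linear interpolation.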

Cytochrome P450 2D6 = Cytochrome P450 2D6 (Homo sapiens, UniProt P10635); test: Inhibition of CYP2D6 after 30 mins by fluorometric assay; assay type: ADME
How it was run: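 cDNA-expressed CYP2D6 in insect cell microsomes with AMMC ([…] in the enzyme/substrate mix), in pH 7.4 phosphate buffer with an NADP+/glucose-6-phosphate/G6PDH/MgCl2 regenerating system. Compound in MeOH, eight-point 1:3 serial dilution. 10 min prewarm, then 30 min at 37 °C. Stopped with acetonitrile–Tris. Triplicate; IC50 by linear interpolation.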

Cytochrome P450 2D6, sequence (P10635 whole entry): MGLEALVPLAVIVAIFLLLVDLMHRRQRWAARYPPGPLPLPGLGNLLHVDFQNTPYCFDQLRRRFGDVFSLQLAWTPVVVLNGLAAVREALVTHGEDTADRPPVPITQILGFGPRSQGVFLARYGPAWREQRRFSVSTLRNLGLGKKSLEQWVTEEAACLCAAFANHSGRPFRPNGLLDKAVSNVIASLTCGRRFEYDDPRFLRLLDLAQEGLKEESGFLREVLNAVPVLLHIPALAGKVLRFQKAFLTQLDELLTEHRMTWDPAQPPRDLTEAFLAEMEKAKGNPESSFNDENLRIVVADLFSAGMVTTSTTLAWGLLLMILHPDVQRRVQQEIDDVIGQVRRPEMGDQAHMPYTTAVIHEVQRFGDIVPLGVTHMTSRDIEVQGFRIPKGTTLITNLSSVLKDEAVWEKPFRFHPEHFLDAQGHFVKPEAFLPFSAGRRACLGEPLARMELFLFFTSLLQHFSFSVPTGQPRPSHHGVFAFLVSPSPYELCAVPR
Cytochrome P450 3A4, sequence (P08684 whole entry): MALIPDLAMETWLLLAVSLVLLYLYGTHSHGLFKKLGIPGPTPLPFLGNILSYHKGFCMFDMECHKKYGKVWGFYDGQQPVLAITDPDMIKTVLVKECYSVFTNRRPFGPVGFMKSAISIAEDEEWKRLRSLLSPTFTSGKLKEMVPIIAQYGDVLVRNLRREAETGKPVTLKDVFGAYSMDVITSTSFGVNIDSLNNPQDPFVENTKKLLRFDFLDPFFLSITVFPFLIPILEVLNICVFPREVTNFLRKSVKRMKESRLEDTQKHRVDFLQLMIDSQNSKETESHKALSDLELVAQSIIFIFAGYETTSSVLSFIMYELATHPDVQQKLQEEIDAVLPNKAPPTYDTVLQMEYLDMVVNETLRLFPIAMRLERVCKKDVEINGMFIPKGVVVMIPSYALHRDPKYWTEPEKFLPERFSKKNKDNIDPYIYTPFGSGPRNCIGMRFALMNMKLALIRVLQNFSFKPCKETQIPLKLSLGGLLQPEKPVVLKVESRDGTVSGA

| Compound | IC50 (Cytochrome P450 3A4) | IC50 (Cytochrome P450 2D6) | IC50 (Cytochrome P450 3A4; read-out: IC50) [µM] | IC50 (Cytochrome P450 2D6; read-out: IC50) [µM] |
| --- | --- | --- | --- | --- |
| COc1cc([C@H](O)[C@H]2CO[C@H](c3ccc(O)c(O)c3)[C@H]2CO)ccc1O [(7R)-7-HYDROXYTAXIRESINOL] | Not Active | Not Active | – | – |
| COc1cc(C[C@H]2CO[C@H](c3ccc(O)c(O)c3)[C@H]2CO)ccc1O [TAXIRESINOL] | – | – | 85.6 | 68.1 |
| COc1cc([C@H]2c3cc(O)c(OC)cc3C[C@@H](CO)[C@@H]2CO)ccc1O [ISOLARICIRESINOL] | – | – | > 100 | 97.7 |
| COc1cc([C@@H](O)[C@@H]2CO[C@H](c3ccc(O)c(OC)c3)[C@H]2CO)ccc1O [TANEGOOL] | Not Active | Not Active | – | – |
| COc1cc2c(cc1O)C(=O)[C@@H](CO)[C@H](CO)C2 | Not Active | Not Active | – | – |
| COc1cc(C[C@@H](CO)[C@H](CO)Cc2ccc(O)c(OC)c2)ccc1O [(+)-SECOISOLARICIRESINOL] | – | – | 47.3 | > 100 |
| COc1cc([C@@H]2Oc3cc(CCCO)ccc3O[C@H]2CO)ccc1O | – | – | 54.2 | > 100 |
| COc1cc([C@H]2OC[C@H]([C@@H](O)c3ccc(O)c(OC)c3)[C@@H]2CO)ccc1O | – | – | 66.5 | > 100 |
| COc1cc2c(cc1O)[C@H](c1ccc(O)c(O)c1)[C@@H](CO)[C@H](CO)C2 [ISOTAXIRESINOL] | Not Active | Not Active | – | – |
| COc1cc(C[C@H]2CO[C@H](c3ccc(O)c(OC)c3)[C@H]2CO)ccc1O [LARICIRESINOL] | – | – | 25.6 | > 100 |
| COc1cc([C@H]2c3cc(O)c(OC)cc3C[C@H]3C(=O)OC[C@H]23)ccc1O [ALPHA-CONIDENDRIN] | – | – | 0.2 | 17.7 |
